# Test results reported in ChEMBL document CHEMBL2046306, “Synthesis of 6-substituted 9-methoxy-11H-indeno[1,2-c]quinoline-11-one derivatives as potential anticancer agents” (Bioorg Med Chem, 2012).
# Assays:
# NCI-H460 [1] = assay: Antiproliferative activity against human NCI-H460 cells assessed as growth at 100 uM after 48 hrs by alamar blue assay; format: functional; conditions: NCI-H460, 48 h, read-out: Activity
# Summary of the method: (§1)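 Single-dose prescreen in a three-line NCI panel (NCI-H460, MCF7, SF-268). Cells were inoculated and preincubated on microtiter plates, then exposed to test agent at 100 μM for 48 h. Alamar blue end-point. Growth is expressed as percent of untreated control cells.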
# MCF7 = assay: Antiproliferative activity against human MCF7 cells assessed as growth at 100 uM after 48 hrs by alamar blue assay; format: functional; conditions: MCF7, 48 h, read-out: Activity; summary of the method: as §1
# SF-268 = assay: Antiproliferative activity against human SF268 cells assessed as growth at 100 uM after 48 hrs by alamar blue assay; format: functional; conditions: SF-268, 48 h, read-out: Activity; summary of the method: as §1
# CCRF-CEM = assay: Growth inhibition of human CCRF-CEM cells after 48 hrs by sulforhodamine B assay; format: functional
# Summary of the method: (§2)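 NCI 60-line screen. Cells grown in RPMI 1640 with 5% FBS and 2 mM L-glutamine, seeded at 5000–40,000 cells/well, preincubated 24 h at 37 °C. Five 10-fold dilutions added, highest well concentration 10E-4 M. Incubated 48 h in 5% CO₂ at 100% humidity. Sulforhodamine B read-out by optical density; GI50 taken from dose-response curves versus control.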
# SR = assay: Growth inhibition of human SR cells after 48 hrs by sulforhodamine B assay; format: functional
# Summary of the method: (§3)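 NCI 60-line screen. Cells grown in RPMI 1640 with 5% FBS and 2 mM L-glutamine, seeded at 5000-40,000 cells/well and preincubated 24 h at 37 °C. Compounds added at five 10-fold dilutions, highest well concentration 10E-4 M. Exposure 48 h in 5% CO2 at 100% humidity. Endpoint is sulforhodamine B with optical density read-out. GI50 is the concentration giving 50% growth inhibition versus control.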
# A549 = assay: Growth inhibition of human A549 cells after 48 hrs by sulforhodamine B assay; format: functional, cell-based; conditions: A549, 48 h; summary of the method: as §2
# HCT-116 = assay: Growth inhibition of human HCT116 cells after 48 hrs by sulforhodamine B assay; format: functional; conditions: HCT-116, 48 h; summary of the method: as §2
# U-251 = assay: Growth inhibition of human U251 cells after 48 hrs by sulforhodamine B assay; format: functional; conditions: U-251, 48 h; summary of the method: as §3
# SK-MEL-5 = assay: Growth inhibition of human SK-MEL-5 cells after 48 hrs by sulforhodamine B assay; format: functional; conditions: SK-MEL-5, 48 h; summary of the method: as §3
# IGROV-1 = assay: Growth inhibition of human IGROV1 cells after 48 hrs by sulforhodamine B assay; format: functional; conditions: IGROV-1, 48 h; summary of the method: as §2
# RXF 393 = assay: Growth inhibition of human RXF393 cells after 48 hrs by sulforhodamine B assay; format: functional; conditions: RXF 393, 48 h; summary of the method: as §3
# DU-145 = assay: Growth inhibition of human DU145 cells after 48 hrs by sulforhodamine B assay; format: functional; conditions: DU-145, 48 h; summary of the method: as §2
# [2] = Growth inhibition of human Hs 578T cells after 48 hrs by sulforhodamine B assay; format: functional; summary of the method: as §2
# NCI-H460 [3] = assay: Growth inhibition of human NCI-H460 cells after 48 hrs by sulforhodamine B assay; format: functional; conditions: NCI-H460, 48 h; summary of the method: as §2
SMILES,growth at 100 µM (NCI-H460 [1]) [%],growth at 100 µM (MCF7) [%],growth at 100 µM (SF-268) [%],GI50 (CCRF-CEM) [µM],GI50 (SR) [µM],GI50 (A549) [µM],GI50 (HCT-116) [µM],GI50 (U-251) [µM],GI50 (SK-MEL-5) [µM],GI50 (IGROV-1) [µM],GI50 (RXF 393) [µM],GI50 (DU-145) [µM],GI50 [2] [µM],IC50 (A549) [µM],GI50 (NCI-H460 [3]) [µM]
COc1ccc2c(c1)/C(=N\OC(C)=O)c1c-2c(Nc2cccc(/C(C)=N/OC(C)=O)c2)nc2ccccc12,96,32,43,53.7,53.7,53.7,53.7,53.7,53.7,53.7,53.7,53.7,53.7,,
CN(C)CCCOc1ccc(-c2nc3ccc(OCCCN(C)C)cc3c3c2-c2ccc(OCCCN(C)C)cc2C3=O)cc1,,,,,,,,,,,,,,0.68,
CO/N=C1/c2cc(OC)ccc2-c2c(Nc3ccc(/C(C)=N/OC)cc3)nc3ccccc3c21,112,89,108,,,,,,,,,,,,
COc1ccc2c(c1)C(=O)c1c-2c(Nc2ccc(OC)c(OC)c2)nc2ccccc12,68,90,41,,,,,,,,,,,,
COc1ccc2c(c1)C(=O)c1c-2c(Nc2ccc(Cl)cc2)nc2ccccc12,10,96,42,15.1,15.1,15.1,15.1,15.1,15.1,15.1,15.1,15.1,15.1,,
COc1ccc2c(c1)/C(=N\O)c1c-2c(Nc2cccc(/C(C)=N/O)c2)nc2ccccc12,11,84,66,28.2,28.2,28.2,28.2,28.2,28.2,28.2,28.2,28.2,28.2,,
COc1ccc2c(c1)C(=O)c1c-2c(Nc2ccc(F)c(F)c2)nc2ccccc12,96,106,69,,,,,,,,,,,,
COc1ccc2c(c1)C(=O)c1c-2c(Nc2ccc(C(C)=O)cc2)nc2ccccc12,18,61,11,39.8,39.8,39.8,39.8,39.8,39.8,39.8,39.8,39.8,39.8,,
COc1ccc(Nc2nc3ccccc3c3c2-c2ccc(OC)cc2C3=O)cc1,69,74,65,,,,,,,,,,,,
COc1ccc2c(c1)C(=O)c1c-2c(NCCN(C)C)nc2ccccc12,0,0,6,3.47,3.47,3.47,3.47,3.47,3.47,3.47,3.47,3.47,3.47,,
COc1ccc(Nc2nc3ccccc3c3c2-c2ccc(OC)cc2C3=O)c(OC)c1,110,103,107,,,,,,,,,,,,
COc1ccc2c(c1)C(=O)c1c-2c(Nc2cccc(C(C)=O)c2)nc2ccccc12,0,17,7,12.9,21.4,17.7,2.63,3.09,5.25,3.63,9.77,11.8,3.16,,23.5
CO/N=C1/c2cc(OC)ccc2-c2c(Nc3cccc(/C(C)=N/OC)c3)nc3ccccc3c21,82,80,92,,,,,,,,,,,,
COc1ccc2c(c1)/C(=N\OC(C)=O)c1c-2c(Nc2ccc(/C(C)=N/OC(C)=O)cc2)nc2ccccc12,37,24,36,52.5,52.5,52.5,52.5,52.5,52.5,52.5,52.5,52.5,52.5,,
COc1cccc(Nc2nc3ccccc3c3c2-c2ccc(OC)cc2C3=O)c1,83,79,87,,,,,,,,,,,,
COc1ccc2c(c1)C(=O)c1c-2c(Nc2ccc(F)cc2F)nc2ccccc12,96,99,68,,,,,,,,,,,,
COc1ccc2c(c1)/C(=N\O)c1c-2c(Nc2ccc(/C(C)=N/O)cc2)nc2ccccc12,0,1,2,4.17,1.48,1.45,1.48,2.29,3.8,15.1,< 0.01,2.04,7.08,,29.5
COc1ccc2c(c1)/C(=N\OCCCN)c1c-2c(N2CCNCC2)nc2ccccc12,,,,,,,,,,,,,,0.64,
